E-sel inducer: E-selectin induction in HUVECs, primary screen, imaging, HUVEC, immunofluorescence imaging, single point; P16581; normalized: neutral wells 0, TNF-alpha wells 100; activation, % at 7.58 µM; 260,000 compounds, 0.37% hits; AID 686992, 2013;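 active = mean E-selectin-positive cell signal at least 10% of the positive control, reached in at least 60% of replicates, without over 20% cell loss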
Target sequence (P16581 whole entry, looked up): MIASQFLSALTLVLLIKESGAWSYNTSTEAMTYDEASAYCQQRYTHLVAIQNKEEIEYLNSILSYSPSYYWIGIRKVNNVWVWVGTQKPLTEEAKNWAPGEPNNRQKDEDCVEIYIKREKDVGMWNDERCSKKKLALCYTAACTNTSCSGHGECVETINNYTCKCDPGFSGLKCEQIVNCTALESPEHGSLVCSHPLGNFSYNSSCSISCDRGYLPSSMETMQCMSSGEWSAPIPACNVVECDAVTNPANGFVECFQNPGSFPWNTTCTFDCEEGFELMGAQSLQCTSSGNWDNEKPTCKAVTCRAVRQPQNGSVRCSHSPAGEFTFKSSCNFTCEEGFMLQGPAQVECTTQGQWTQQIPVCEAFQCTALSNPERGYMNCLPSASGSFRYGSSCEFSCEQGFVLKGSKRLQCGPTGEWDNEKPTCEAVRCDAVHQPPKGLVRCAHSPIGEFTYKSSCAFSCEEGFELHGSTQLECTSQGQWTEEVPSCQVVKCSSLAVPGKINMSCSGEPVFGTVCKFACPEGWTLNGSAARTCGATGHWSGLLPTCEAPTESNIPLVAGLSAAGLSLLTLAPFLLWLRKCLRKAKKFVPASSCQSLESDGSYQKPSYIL
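Assay system: HUVEC primary endothelial cells. Input: 3,000 HUVEC seeded per well. Doses: one compound dose added by pin transfer. Read-out basis: % PE-positive cells. Benchmarks: TNF-alpha high, DMSO low. Detection: immunofluorescence imaging. Buffer or medium: EGM-2, gelatin.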
Numbers without * were called inactive. The sample as a whole holds a higher share of hits than the screen did.

SMILES | E-sel inducer
C/C=C/c1ccc2c(c1)O[C@@H](CN(C)C(=O)CC)[C@@H](C)CN([C@H](C)CO)S2(=O)=O | 0
C[C@@H]1CN([C@H](C)CO)C(=O)c2cc(NC(=O)Nc3ccc(C(F)(F)F)cc3)ccc2O[C@@H]1CN(C)Cc1ccc(Oc2ccccc2)cc1 | -6
C[C@@H]1CN([C@@H](C)CO)C(=O)c2cc(NC(=O)NC3CCCCC3)ccc2O[C@H]1CN(C)C(=O)Nc1cccc2ccccc12 | 0
Cc1cccc(-c2cc(NCCc3cccnc3)n3nccc3n2)c1 | 0
Cc1noc(C)c1NC(=O)Nc1ccc2c(c1)CC(=O)N([C@@H](C)CO)C[C@H](C)[C@@H](CN(C)C(=O)Nc1ccc(F)cc1)O2 | 73*
Cc1noc(C)c1S(=O)(=O)Nc1ccc2c(c1)C(=O)N([C@@H](C)CO)C[C@@H](C)[C@@H](CN(C)C(=O)Nc1cccc3ccccc13)O2 | -1
Cc1ccc(S(=O)(=O)N[C@H]2CC[C@H](CCNC(=O)C3CC3)O[C@@H]2CO)cc1 | -1
O=C(c1cc2c(c(-c3cccc(Br)c3)n1)[C@@H](CCO)NC2)N1CCCCC1 | 132*
C[C@H]1CN([C@@H](C)CO)C(=O)Cc2cc(NC(=O)CCCCCC(=O)Nc3ccccc3N)ccc2O[C@@H]1CN(C)C(=O)Nc1ccccc1 | 0
Cc1ccc(C(=O)NC(=S)Nc2ccc(CN3CCCCC3)cc2)c(C)c1 | 26*
CC(C)NC(=O)Nc1ccc2c(c1)CC(=O)N([C@H](C)CO)C[C@@H](C)[C@@H](CN(C)Cc1ccc(C(=O)O)cc1)O2 | 18
COc1ccc2c3c(n(C)c2c1)[C@@H](CO)N(C(=O)Nc1ccc(F)cc1)CC31CCN(C(=O)Cc2ccncc2)CC1 | 0
Cc1ccc(-c2ccc([C@@H]3[C@@H](CO)N4C(=O)CN(C(=O)Nc5cccc(F)c5)C[C@@H]34)cc2)cc1 | 0
C[C@H](CO)N1C[C@H](C)[C@H](CN(C)C(=O)Nc2ccccc2)Oc2ccc(NC(=O)CCCCCC(=O)Nc3ccccc3N)cc2CC1=O | 0
C[C@H](CO)N1C[C@H](C)[C@@H](CN(C)S(C)(=O)=O)Oc2ccc(NC(=O)C3CCCCC3)cc2CC1=O | 27*
Cc1noc(C)c1NC(=O)Nc1ccc2c(c1)CC(=O)N([C@@H](C)CO)C[C@H](C)[C@H](CN(C)Cc1ccc(Oc3ccccc3)cc1)O2 | 399*
C[C@@H](NC(=O)C[C@@H]1CC[C@@H](NC(=O)C2CC2)[C@H](CO)O1)c1ccccc1 | 0
C[C@@H]1CN([C@H](C)CO)C(=O)c2cc(NC(=O)CCCN(C)C)ccc2O[C@@H](C)CCCCO[C@H]1CN(C)S(=O)(=O)c1cccs1 | 0
C/C=C/c1ccc2c(c1)O[C@@H](CN(C)C(=O)c1cccc(F)c1)[C@H](C)CN([C@@H](C)CO)S2(=O)=O | 0
Cc1ccc(C(=O)Nc2ccc(N3CCCC3)cc2)c(C)c1 | 3
Cc1ccc(S(=O)(=O)Nc2ccc3c(c2)C(=O)N([C@@H](C)CO)C[C@@H](C)[C@H](CN(C)C(=O)Nc2ccccc2)OCCCC[C@@H](C)O3)cc1 | 0
COc1ccccc1NC(=O)N1CC(=O)N2[C@H](CO)[C@@H](c3ccc(C#CC4CC4)cc3)[C@@H]2C1 | 0
C[C@H](CO)N1C[C@H](C)[C@H](CN(C)Cc2ccncc2)Oc2c(NC(=O)Nc3ccc(F)cc3)cccc2C1=O | 105*
Cc1ccccc1CCN1CCCC(CN(C)C(=O)C(=O)c2ccco2)C1 (configuration not stated) | -1
CNC[C@@H]1OCCCC[C@H](C)Oc2ccc(N(C)C)cc2C(=O)N([C@H](C)CO)C[C@@H]1C | -1
SMILES | E-sel inducer
Cc1noc(C)c1S(=O)(=O)Nc1ccc2c(c1)CC(=O)N([C@H](C)CO)C[C@@H](C)[C@H](CN(C)C(=O)Nc1cccc3ccccc13)O2 | 32*
Cc1ccc(S(=O)(=O)N(C)C[C@H]2Oc3ccc(NC(=O)Cn4cnnn4)cc3C(=O)N([C@H](C)CO)C[C@@H]2C)cc1 | 0
COc1cc(C(=O)N/N=C/c2ccc3c(c2)c2ccccc2n3C)ccc1O | 1
CCOC(=O)C1(Cc2ccccc2C)CCCN(C(=O)c2ccnn2C)C1 (configuration not stated) | 114*
Cc1ccccc1CCN1CCCC(CN(C)C(=O)c2ccc3ncccc3c2)C1 (configuration not stated) | 68*
CO[C@H]1CN(C)C(=O)c2cc(NC(=O)Nc3ccccc3F)ccc2OC[C@H](C)N(C)C[C@@H]1C | 0
Cc1noc(C)c1S(=O)(=O)Nc1ccc2c(c1)C(=O)N([C@H](C)CO)C[C@H](C)[C@@H](CN(C)Cc1ccc3c(c1)OCO3)O2 | 1
Cc1ccc(S(=O)(=O)Nc2ccc3c(c2)C(=O)N([C@H](C)CO)C[C@@H](C)[C@H](CN(C)S(=O)(=O)c2ccc(Cl)cc2)O3)cc1 | -1
CCS(=O)(=O)Nc1ccc2c(c1)C(=O)N(C)C[C@@H](OC)[C@H](C)CN(C(=O)C1CC1)[C@@H](C)CO2 | 0
CC(C)C(C(=O)NC1CCCC1)N1CCN(c2ncccc2C#N)CC1 (configuration not stated) | 0
O=C(/C=C/c1ccco1)OCC(=O)N1CCCCC1 | 0
Cn1nc(Oc2ncc(C(F)(F)F)cc2Cl)cc1C(F)(F)F | -2
C[C@@H]1CN([C@H](C)CO)C(=O)c2cc(NC(=O)Nc3ccc(C(F)(F)F)cc3)ccc2O[C@@H]1CN(C)S(=O)(=O)c1ccc(F)cc1 | 1
O=C(COC(=O)c1ccc(-n2cnnn2)cc1)c1ccc(Br)cc1 | 27*
COc1ccccc1C(=O)Nc1ccc2c(c1)C(=O)N(C)C[C@H](OC)[C@H](C)CN(C)[C@H](C)CO2 | 1
CO[C@H]1CN(C)C(=O)c2cc(NC(=O)CC(F)(F)F)ccc2OC[C@@H](C)N(C(=O)C2CC2)C[C@@H]1C | 0
Cn1c(N)c(C(=O)COC(=O)CNC(=O)c2ccccc2)c(=O)n(C)c1=O | 0
OCCN1CCN(c2cc(-c3ccc4ccccc4c3)nc3ccnn23)CC1 | 0
C[C@H]1CN([C@@H](C)CO)C(=O)Cc2cc(NC(=O)C3CCCCC3)ccc2O[C@@H]1CN(C)S(C)(=O)=O | -13
C[C@H](CO)N1C[C@H](C)[C@@H](CN(C)S(=O)(=O)c2cn(C)cn2)Oc2ncc(C#CCN(C)C)cc2C1=O | 0
c1ccc(-c2csc(NC3=NCCCCC3)n2)cc1 | 0
C[C@H]1CN([C@@H](C)CO)C(=O)Cc2cc(NS(=O)(=O)c3ccc(F)cc3)ccc2O[C@@H]1CN(C)S(=O)(=O)c1ccc(F)cc1 | 0
CCn1c(=O)c2cc(C(=O)NCCC(C)C)sc2c2ccccc21 | 1
Cc1cn2c(N)c(C=C3C=C(Cl)C(=O)C(Cl)=C3)c(=O)nc2s1 | 142*
C[C@H](CO)N1C[C@H](C)[C@H](CN(C)S(=O)(=O)c2ccc(F)cc2)Oc2ccc(NS(=O)(=O)c3ccc(F)cc3)cc2CC1=O | 0
SMILES | E-sel inducer
COCC(=O)Nc1ccc2c(c1)OC[C@H](C)N(C(=O)c1ccccc1)C[C@H](C)[C@@H](OC)CN(C)C2=O | 0
CO[C@H](CN(C)S(=O)(=O)c1ccccc1)[C@H](C)CN(C(=O)Nc1ccccc1F)[C@H](C)CO | 0
O=C(C[C@@H]1CC[C@H](NS(=O)(=O)c2ccc(F)cc2)[C@H](CO)O1)NCc1ccncn1 | -1
C[C@H]1CN([C@@H](C)CO)C(=O)Cc2cc(NS(=O)(=O)c3cccs3)ccc2O[C@H]1CN(C)S(=O)(=O)c1ccccc1 | 5
C[C@H](CO)N1C[C@H](C)[C@H](CN(C)S(C)(=O)=O)OCCCC[C@H](C)Oc2ccc(NS(=O)(=O)c3ccc(F)cc3)cc2C1=O | 0
C[C@@H]1CN([C@@H](C)CO)C(=O)c2cc(NC(=O)CCCCCC(=O)Nc3ccccc3N)ccc2O[C@@H]1CN(C)C(=O)Nc1ccccc1 | 0
CCCNC(=O)Nc1ccc2c(c1)C(=O)N(C)[C@H]1CC[C@H](CC(=O)O)O[C@H]1CO2 | 0
C[C@H]1CN([C@@H](C)CO)C(=O)c2ccccc2-c2ccccc2CO[C@@H]1CN(C)C(=O)c1ccc(F)cc1 | 1
N=C1C(c2nc3ccccc3s2)=C(O)CN1NC(=O)c1ccco1 | 33*
O=C(COC(=O)c1ccc(O)cc1)Nc1ccc2[nH]c(=O)[nH]c2c1 | 0
C[C@@H]1CN([C@H](C)CO)C(=O)c2cc(NC(=O)Cc3cn(C)c4ccccc34)ccc2O[C@@H]1CN(C)Cc1ccc(Cl)c(Cl)c1 | 3
C[C@H](O)C#Cc1cnc2c(c1)C(=O)N([C@@H](C)CO)C[C@@H](C)[C@@H](CN(C)CC1CCOCC1)O2 | 0
COC1=CC(=Cc2c(N)n3nc(CC(=O)N4CCCCC4)sc3nc2=O)C=C(OC)C1=O | 0
Cc1cccc2sc(NNC(=O)C3COc4ccccc4O3)nc12 (configuration not stated) | 0
Cc1cc(C(=O)Nc2cccc3c2O[C@@H](CN(C)C(=O)Nc2ccccc2)[C@H](C)CN([C@H](C)CO)C3=O)n(C)n1 | 0
